Compound activity from PubChem.
An excerpt weighted towards active compounds, which were near 3.1% of everything screened.
CHO parental Ca – counter-screen for OX1R antagonists: effect in parental CHO cells; 0.63% of 330,000 active; parental CHO-K1, ATP-induced calcium, Fluo-8 fluorescence; inhibition, % at 5.6 µM; AID 463079;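 active means inhibition above that plate's mean sample inhibition plus 3 SD, cut at about 26% in these data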;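 further: 0% = ATP-challenged DMSO wells and 100% = DMSO wells without ATP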
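Test system: parental CHO cells; detection: calcium-sensitive Fluo-8 fluorescence; evaluation: percent inhibition of calcium signal; also added: ATP as calcium-mobilizing challenge; repeats: one well per compound; control set: ATP-challenged DMSO wells low, unchallenged DMSO wells high; compound: single nominal dose of 5.6 µM per compound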
OX1R antag-1 – blocks the human orexin 1 receptor. O43613. CHO/OX1R cells, Fluo-8 calcium fluorescence, orexin A. inhibition, % at 5 µM. 0.43% of 330,000 active;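 active means inhibition above its plate's threshold, mean inhibition of all tested compounds on the plate plus 3 SD, cut at about 37% in these data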;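 further: 0% = orexin A challenge wells and 100% = SB-334867-A antagonist wells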
Target sequence (O43613 whole entry, looked up): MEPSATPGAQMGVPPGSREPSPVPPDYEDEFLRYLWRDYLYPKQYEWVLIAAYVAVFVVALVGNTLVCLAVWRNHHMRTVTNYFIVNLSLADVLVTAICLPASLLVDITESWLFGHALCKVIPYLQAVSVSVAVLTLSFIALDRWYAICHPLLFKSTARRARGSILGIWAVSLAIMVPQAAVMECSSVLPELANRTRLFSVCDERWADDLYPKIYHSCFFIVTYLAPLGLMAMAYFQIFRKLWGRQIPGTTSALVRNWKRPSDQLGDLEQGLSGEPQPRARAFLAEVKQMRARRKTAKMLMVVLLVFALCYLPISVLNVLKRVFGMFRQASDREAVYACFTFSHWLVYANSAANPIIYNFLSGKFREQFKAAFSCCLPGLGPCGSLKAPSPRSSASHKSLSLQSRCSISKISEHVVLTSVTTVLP
OX1R antag-2 – OX1R (human) antagonism. 1.8% of 330,000 active. OX1R-expressing cells, FRET antagonist read-out. O43613. inhibition, % at 6.6 µM; in the data active means inhibition mostly above about 38%, no sharp cut-off; inactive means mostly below about 40%;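 further: 0% = agonist challenge alone and 100% = reference antagonist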
GPR7 antag – human neuropeptides B/W receptor 1 antagonism; GPR7-expressing cells, fluorescence antagonist assay; inhibition, % at 4.4 µM; 1.1% of 290,000 active; AID 1861; in the data active means inhibition above about 16%, passing the limit was not always enough;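 further: cells stimulated with the agonist NPW; 0% = agonist with vehicle and 100% = vehicle without agonist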
GalR3 antag – antagonists of human GalR3 | O60755 | inhibition, % at 3 µM | 0.44% of 360,000 active | HEK293 GalR3-CNG cAMP membrane potential fluorescence; galR3 body fused to GalR1 C-terminus;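 active means inhibition above the screen-wide average plus 3 SD, cut at about 13% in these data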;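 further: forskolin and galanin both at EC90 stimulate the cells; cAMP rise reported by CNG channel membrane potential dye signal; 0% = forskolin plus galanin with DMSO and 100% = forskolin alone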
GalR3 antag conf – GalR3 (human) antagonism, confirmation; HEK293 GalR3 CNG cAMP biosensor, membrane potential fluorescence; galR3 fused to GalR1 carboxy tail; challenged with forskolin and galanin at EC90; 59% of 1,600 active; shares compounds with GalR3 antag; inhibition, % at 3 µM; AID 652245;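 active means inhibition above the primary screen's cutoff, the mean inhibition of all screened compounds plus 3 SD, cut at about 13% in these data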;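 further: 0% = forskolin plus galanin and 100% = forskolin alone with DMSO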
HEK-CNG parental – parental cell agonism counter-screen for GalR3 antagonists | shares compounds with GalR3 antag | HEK293-CNG parental cells, cAMP membrane potential fluorescence; normalised: DMSO wells 0%, forskolin wells 100% | activation, % at 3 µM | 10% of 1,600 active | AID 652268; in the data active means activation above about 1.3%
The depositor's hits bear a star; / = not tested or not shown.

SMILES | CHO parental Ca | OX1R antag-1 | OX1R antag-2 | GPR7 antag | GalR3 antag | GalR3 antag conf | HEK-CNG parental
C[C@@H]1CN([C@H](C)CO)C(=O)c2cc(C#CC3CC3)cnc2O[C@H]1CN(C)S(C)(=O)=O | / | / | / | / | -4 | / | /
CSCc1ccc(C(=O)OCc2nc3ccccc3s2)o1 | -9 | -17 | 8 | / | -5 | / | /
O=C(NCCCN1CCOCC1)c1ccccc1N1C(=O)[C@@H]2Cc3c([nH]c4ccccc34)C(c3ccccc3)N2C1=O (some centres not stated) | / | / | / | / | -6 | / | /
CCOc1ccc(OCCC(=O)OCC(=O)N2CCN(S(=O)(=O)c3ccc(C)cc3)CC2)cc1 | -13 | -16 | 22 | / | -1 | / | /
Cc1ccccc1CN1C(=O)C(C)Sc2ccc(-c3ccco3)cc21 (configuration not stated) | / | / | / | / | -4 | / | /
O=[N+]([O-])c1ccc(-c2ccc(S(=O)(=O)NCCN3CCCC3)cc2)cc1 | -8 | 4 | 59* | -15 | 41* | 10 | 0
Cc1cc(Br)c(OCc2ccc(C(=O)N/N=C/c3ccc[nH]3)cc2)c(Br)c1 | -19 | 0 | 12 | / | 61* | 12 | 0
Cc1cc(-c2ccccc2)cc(=O)[nH]1 | / | / | / | / | 19* | 12 | 0
CC1(C)CC(=O)c2c(Cc3ccccc3)noc2C1 | 0 | -4 | 38 | -6 | 20* | 4 | 1.3*
CCN(CC)c1ccc(C(=C2C=CC(=[N+](CC)CC)C=C2)c2ccc(N(CC)CC)cc2)cc1 | / | / | / | / | 32* | 36* | -4
CCCCN(C)CC(O)Cn1cc(/C=C/C(=O)c2cccs2)c2ccccc21 (configuration not stated) | -7 | -11 | 16 | 8 | / | / | /
Cc1cc(C(=O)CSc2nc3ccccc3[nH]2)c(C)n1CC1CCCO1 (configuration not stated) | 85* | 59* | 54* | 27* | 110* | 5 | 0
CCOC(=O)C1CCN(C(=O)COC(=O)CN(C)S(=O)(=O)c2ccc(NC(C)=O)cc2)CC1 | -8 | -10 | 4 | -15 | -1 | / | /
COc1ccc(C2=NS(=O)(=O)N(C)C(C(=O)N(C)Cc3ccccc3)=C2)cc1OC | -3 | -17 | 8 | -7 | 15* | 22* | -1
N#C/C(=C\c1ccccc1)C(=O)Nc1nncs1 | -14 | -19 | 4 | -2 | 16* | 9 | 0
CCN(C(=O)CC(C)C)c1nnc(Cn2nnc3ccccc32)s1 | -21 | -11 | 32 | 19 | -5 | / | /
COc1cc(/C=C/c2ccc3cccc([N+](=O)[O-])c3n2)ccc1OCC(=O)O | -4 | -4 | 15 | -14 | 67* | 66* | 0
COc1ccc2[nH]c(=O)c(CN(Cc3ccco3)C(c3nnnn3Cc3ccccc3)C(C)C)cc2c1 (configuration not stated) | -10 | -36 | 15 | 0 | 13* | 0 | 0
CCn1nnnc1SCC(=O)Nc1ccc(F)cc1 | 12 | 1 | 14 | 3 | 14* | 71* | 0
CCc1c(-c2ccccc2)ncn1CCc1ccccc1OC | / | / | / | / | -3 | / | /
CCn1c(C(=O)N2CCC(C(=O)NCc3cccs3)CC2)cc2sccc21 | -9 | -31 | -1 | -5 | / | / | /
COc1cccc(CNS(=O)(=O)c2ccccc2Br)c1 | / | / | / | / | -8 | / | /
Cc1cnc(C=O)c2cccc([N+](=O)[O-])c12 | / | / | / | / | 34* | 14* | 0
